Results taken from ChEMBL document CHEMBL1129372, “Cyclopent[a]anthraquinones as DNA intercalating agents with covalent bond formation potential: synthesis and biological activity” (J Med Chem, 1996).
Values joined by “and” are separate entries in the source; they are usually repeats but may differ in a detail not shown here. Identical values can stand only once.

Tests used:
HL-60 = experiment: Inhibition of cell growth was studied in human promyelocytic leukemic (HL-60) cells.; format: functional, cell-based
In short: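 HL-60 cells were exposed for 72 h and read by XTT-tetrazolium microculture assay: PMS-XTT incubation for 6 h at 37 °C, absorbance at 450 and 630 nm. Six to seven concentrations were tested. IC50 was derived by median-effect plot.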

833K = experiment: Inhibition of cell growth was studied in human teratocarcinoma (833K).; format: functional, cell-based
In short: (§1)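 Monolayer solid-tumor cells were assayed by SRB protein staining using six to seven concentrations. IC50 is the concentration reducing cell density to 50% of control, derived by median-effect plot.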

Mus musculus [1] = experiment: Anti cancer activity was tested on day10, in mice bearing Lewis lung adenocarcinoma by injecting 0.8 mg/kg dose of compound intraperitoneally and average weight change was reported.; format: functional; conditions: route intraperitoneal
In short: (§2)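 BDF1 mice given Lewis lung carcinoma subcutaneously (footnote: 4 × 10⁶ cells; methods: 0.2 mL brei). Dosing was ip once daily for 5 days, starting day 3 after inoculation, with drug in DMSO. Controls received DMSO alone: four control mice and three mice per dose. Body weight change, mortality and tumor volume were recorded on days 7, 10 and 14. Tumor volume is given as T/C.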

Mus musculus [2] = experiment: Anti cancer activity was tested on day 14, in mice bearing Lewis lung adenocarcinoma by injecting 0.8 mg/kg dose of compound intraperitoneally and average weight change was reported.; format: functional; conditions: route intraperitoneal; in short: as §2
Mus musculus [3] = experiment: Anti cancer activity was tested on day 7, in mice bearing Lewis lung adenocarcinoma by injecting 2.0 mg/kg dose of compound intraperitoneally and average weight change was reported.; format: functional; conditions: route intraperitoneal
In short: (§3)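 Lewis lung carcinoma was implanted subcutaneously in BDF₁ mice at 4 × 10⁶ cells. Starting day 3, drug in DMSO was given ip once daily for 5 days; untreated controls received DMSO alone. Groups were four control mice and three mice per dose. Body weight change and average tumor volume (T/C) were recorded on days 7, 10 and 14 after treatment began.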

Mus musculus [4] = experiment: Anti cancer activity was tested on day 7, in mice bearing Lewis lung adenocarcinoma by injecting 0.4 mg/kg dose of compound intraperitoneally and average tumor volume was calculated.; format: functional; conditions: route intraperitoneal; in short: as §2
SK-BR-3 = experiment: Inhibition of cell growth was studied in human mammary adenocarcinoma (SKBR-3).; format: functional, cell-based; in short: as §1
Mus musculus [5] = experiment: (§4) Anti cancer activity was tested on day10, in mice bearing Lewis lung adenocarcinoma by injecting 0.4 mg/kg dose of compound intraperitoneally and average weight change was reported.; format: functional; conditions: route intraperitoneal; in short: as §3
DC3F = experiment: Inhibition of cell growth was studied in chinese hamster lung cells (DC-3F); format: functional, cell-based; conditions: Cricetulus griseus; in short: as §1
Mus musculus [6] = experiment: Anti cancer activity was tested on day10, in mice bearing Lewis lung adenocarcinoma by injecting 0.4 mg/kg dose of compound intraperitoneally and average tumor volume was calculated.; format: functional; conditions: route intraperitoneal; in short: as §2
Mus musculus [7] = experiment: Anti cancer activity was tested on day 7, in mice bearing Lewis lung adenocarcinoma by injecting 2.0 mg/kg dose of compound intraperitoneally and average tumor volume was calculated.; format: functional; conditions: route intraperitoneal; in short: as §3
Mus musculus [8] = experiment: Anti cancer activity was tested on day 14, in mice bearing Lewis lung adenocarcinoma by injecting 0.8 mg/kg dose of compound intraperitoneally and average tumor volume was calculated.; format: functional; conditions: route intraperitoneal; in short: as §2
Mus musculus [9] = experiment: Anti cancer activity was tested on day 14, in mice bearing Lewis lung adenocarcinoma by injecting 0.4 mg/kg dose of compound intraperitoneally and average […] was reported.; format: functional; conditions: route intraperitoneal; in short: as §3
DC3F/AD-II = experiment: Inhibition of cell growth was studied in chinese hamster lung cells resistant to actinomycin D (DC-3F/AD-II).; format: functional, cell-based; conditions: Cricetulus griseus; in short: as §1
Mus musculus [10] = experiment: Anti cancer activity was tested on day10, in mice bearing Lewis lung adenocarcinoma by injecting 0.8 mg/kg dose of compound intraperitoneally and average tumor volume was calculated.; format: functional; conditions: route intraperitoneal; in short: as §2
Mus musculus [11] = experiment: Anti cancer activity was tested on day 14, in mice bearing Lewis lung adenocarcinoma by injecting 0.4 mg/kg dose of compound intraperitoneally and a. average […] was reported.; format: functional; conditions: route intraperitoneal; in short: as §2
Mus musculus [12] = experiment: as §4; format: functional; conditions: route intraperitoneal; in short: as §2; remark: listed apart in the source

Row | SMILES | IC50 (HL-60) | IC50 (833K) | Average weight change (Mus musculus [1]) | Average weight change (Mus musculus [2]) | Average weight change (Mus musculus [3]) | Tumor volume treated/control ratio (T/C) (Mus musculus [4]) | IC50 (SK-BR-3) | Average weight change (Mus musculus [5]) | IC50 (DC3F) | Average tumor volume (Mus musculus [6]) | Average tumor volume (Mus musculus [7]) | Average tumor volume (Mus musculus [8]) | Average tumor volume (Mus musculus [9]) | Average weight change (Mus musculus [9]) | IC50 (DC3F/AD-II) | Average tumor volume (Mus musculus [10]) | Average tumor volume (Mus musculus [11]) | Average weight change (Mus musculus [11]) | Average weight change (Mus musculus [12])
1 | NC(=O)OCc1cc2c(c3c1CCC3)C(=O)c1ccccc1C2=O | 123 µM | – | – | – | – | – | – | – | – | – | – | – | – | – | – | – | – | – | –
2 | CNC(=O)OCc1cc2c(c3c1CCC3)C(=O)c1ccccc1C2=O | 274 µM | – | – | – | – | – | – | – | – | – | – | – | – | – | – | – | – | – | –
3 | CO[C@@]12[C@H](COC(N)=O)C3=C(C(=O)C(C)=C(N)C3=O)N1C[C@@H]1N[C@@H]12 [MITOMYCIN] | 0.05 µM | 0.328 µM | -1.8 g | 0.2 g | -2.7 g | 0.49 T/C and 0.356 T/C | 0.993 µM | -1.2 g | 0.082 µM | 0.411 T/C | 0.169 T/C | 0.437 T/C | 0.515 T/C | 0.6 g | 0.11 µM | 0.363 T/C | – | – | –
4 | CNC(=O)OCc1cc2c(c3c1C1NC1C3)C(=O)c1ccccc1C2=O (configuration not stated) | 6.03 µM | 23.9 µM | -0.4 g | 0.5 g | – | 1.011 T/C and 0.529 T/C | 19.9 µM | – | 10.4 µM | 0.303 T/C | – | 0.496 T/C | – | – | 3.6 µM | 0.205 T/C | 0.529 T/C | 2 mg/kg | -0.2 mg/kg
